# Screening data deposited in PubChem BioAssay by several laboratories.
# Only some compounds are listed: those with a hit (about 1.9% of all), similar ones and a draw of the others.
# HEK293 NFkB inh: inhibitors of the PMA/ionomycin-induced NF-kB reporter in HEK293 cells; 62,000 tested, 0.21% active; AID 465; HEK-293 NF-kB luciferase reporter, luminescence; inhibition, % at 3 µM;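 active = inhibition above the mean of all tested compounds plus 3 SD, cut at about 40% in these data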
#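 System: NF-kB luciferase reporter HEK-293 cells | Replication: Single test | Control set: DMSO vs reference inhibitor | Evaluation: % inhibition | Schedule: 1 h pretreatment, 16 h stimulation, 37 °C | Probe or stimulus: PMA with ionomycin | Compound dosing: One dose, 3 µM | Detection: Luciferase luminescence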
# Jurkat viability: reduces viability or proliferation of Jurkat cells | Jurkat E6.1 viability, ATP luminescence, 48 h | inhibition, % at 4 µM | 56,000 tested, 1.2% active;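 active = inhibition above the mean inhibition of all tested compounds plus 3 SD, cut at about 28% in these data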
# HER2 expr 66K: inhibitors of human Her2 kinase expression. SKBR-3 HER2 protein level, AlphaScreen, 18-24 h; active compounds read low. HER2 level % of control, % at 10 µM. 65,000 tested, 0.69% active. AID 645;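 active = HER2 level under 5% of the carrier-only control; inconclusive = no clear call, values can overlap the other calls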;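 also: lower value means stronger loss of Her2 protein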
# SK-BR-3 tox 24h: SK-BR-3 proliferation inhibitors | AID 847 | SK-BR-3 viability, CellTiter-Glo ATP luminescence, 24 h; active compounds read low | 41,000 tested, 0.47% active | viability, % at 10 µM;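 active = viability at or below the median of all test compounds minus 3 SD, in both replicates if run twice, cut at about 45% in these data; inconclusive = duplicate replicates that disagree with each other; inactive = viability above that cutoff in every replicate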
# Htt clearance: mutant huntingtin protein clearance. HeLa Exon1htt(103Q)mCFP, aggregate imaging; zero = plate's median compound well. inhibition, % at 1.5 µM. 47,000 tested, 0.42% active. AID 853;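 active = inhibition of aggregate fluorescence above about 70%, also judged a hit by eye on the cell image, limit read from the data, passing the limit was not always enough; inconclusive = no rule stated for this call; inactive = not judged a hit on image review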;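 also: cells exposed to compound for three days before fixation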
# Hits are given with their value; – = inactive; ? = inconclusive; · = not tested or not shown.
SMILES,HEK293 NFkB inh,Jurkat viability,HER2 expr 66K,SK-BR-3 tox 24h,Htt clearance
Cc1c(CCC#N)c(N2CCN(C3CCCCC3)CC2)n2c(nc3ccccc32)c1C#N,·,·,-16,6.0,·
Cc1cccc(Nc2nc(-c3cccs3)cs2)n1,·,·,·,·,–
CCN1C=CC(=C2C(=O)c3ccccc3C2=O)C=C1,50,–,–,·,–
O=S(=O)(Nc1cccc2ncccc12)c1cccs1,–,76,-7.3,·,·
OC(COc1ccc2cc(Br)ccc2c1)CN1CCOCC1 (configuration not stated),·,·,·,·,–
COc1ccc(CN(C(=O)c2ccco2)c2ccccc2)cc1,·,·,·,·,–
O=C(C1CCN(S(=O)(=O)c2cccc3cccnc23)CC1)N1CCN(c2ccccn2)CC1,–,–,–,–,·
O=C(c1ccncc1)N(Cc1cc2ccccc2[nH]c1=O)C1CCCCC1,–,46.8,–,–,–
CC#CCCCC(=O)Nc1cc(OC)nc(OC)n1,–,–,-24.5,–,–
CC(C)(C)OC(=O)NCCc1nnc(SCc2ccccc2Cl)o1,–,–,–,–,–
CCCn1c(SCC(=O)Nc2ccc3c(c2)OCCO3)nnc1-c1ccco1,–,–,–,–,·
O=C(C1CCN(S(=O)(=O)c2cccc3cccnc23)CC1)N1CCN(c2ccc(Cl)cc2)CC1,–,38,–,·,·
COc1ccccc1NS(=O)(=O)c1ccc(OC)c(OC)c1,–,–,–,29,–
CCN(C)c1ccc(/C=N\n2nnnc2N)cc1,–,82.2,–,–,–
CCOc1cccc(N2C(=O)CC(NCc3ccc(S(N)(=O)=O)cc3)C2=O)c1 (configuration not stated),–,–,–,–,–
COc1cc(C2=NOC(C(=O)NCc3cccs3)C2)cc(OC)c1OC (configuration not stated),·,·,·,·,–
CS(=O)(=O)c1ncc(Cl)c(C(=O)Nc2ccc(N3CCOCC3)cc2)n1,–,62,-1.6,–,·
COc1ccc(-c2cc(C(=O)NCCN3CCOCC3)c3ccccc3n2)c(OC)c1,·,·,–,–,–
Cc1ccsc1C1Nc2ccc3ncccc3c2C2=C1C(=O)CCC2 (configuration not stated),·,·,·,·,–
CC1CC(C)CN(c2nc3c(c(=O)[nH]c(=O)n3C)n2CCSc2nc3ccccc3o2)C1 (configuration not stated),–,–,–,·,·
CC(=O)c1sc(N2C(=O)c3oc4ccccc4c(=O)c3C2c2ccc(C)o2)nc1C (configuration not stated),–,–,–,·,·
COC(=O)c1[nH]c2c(c1C)C(=O)CC(c1ccccc1)C2 (configuration not stated),44.5,97.5,–,–,–
COc1ccc(C(NC(C)=O)c2ccc3cccnc3c2O)c(OC)c1 (configuration not stated),–,85.7,–,·,·
CCOC(=O)c1ccc(NC(=O)COc2ccc(S(=O)(=O)NC(C)C)cc2)cc1,–,–,–,–,–
O=C(c1ccco1)N(Cc1ccco1)c1ccc(O)cc1,–,–,-16,–,·
SMILES,HEK293 NFkB inh,Jurkat viability,HER2 expr 66K,SK-BR-3 tox 24h,Htt clearance
Cc1ccc(C)c2[nH]c(=O)c(CN(CCN3CCCC3)C(=O)Nc3cccc(Cl)c3)cc12,–,51,–,·,–
COc1ccc(S(=O)(=O)Nc2ccc(O)c3ccccc23)cc1,–,–,3.4,·,–
O=C1NCC2=C1C(c1ccc(Br)cc1)Nc1ccccc1N2 (configuration not stated),·,·,–,–,–
COc1ccc(C(=O)CSc2nnc(Cc3ccccc3)o2)cc1,–,–,–,–,–
Cc1n[nH]c(=O)nc1NCC1CCCO1 (configuration not stated),–,–,–,–,76
CCn1c(=O)cc(SCC(=O)Nc2ccccc2N2CCN(C)CC2)c2ccccc21,–,–,–,·,·
CC(C)(C)c1cc(NC(=O)c2cccnc2)no1,–,–,–,–,78
Cc1cc2c(cc(C(=O)OCC(=O)NCc3cccs3)n2C(C)C)o1,–,64,–,–,?
COc1ccccc1-c1nnc(NC(=O)c2ccc(S(=O)(=O)N(C)Cc3ccccc3)cc2)o1,–,–,–,–,–
CC(=O)c1c(C)[nH]c(C(=O)CSc2nc3ccc(C)cc3[nH]2)c1C,·,·,·,·,–
COc1ccc2[nH]c(C)c(CN3CCCC(C)C3)c(=O)c2c1 (configuration not stated),–,–,–,–,·
O=C(Nc1ccccc1)N1CCCc2ccccc21,·,·,·,·,83
COc1ccc(S(=O)(=O)Nc2ccccc2C(F)(F)F)cc1,–,–,–,·,–
CC(C)(C)C(=O)NC1CCN(S(C)(=O)=O)CC1,·,·,·,·,–
O=C(CSc1n[nH]c(-c2ccccc2O)n1)N1CCCc2ccccc21,–,62,–,·,·
COC(=O)c1[nH]c2ccc(C)cc2c1NC(=O)CN1CCCc2ccccc21,–,–,-22.1,–,·
COc1cccc(C=Nc2cccnc2)c1O,46,–,–,·,–
COc1cccc(C2=CC(c3ccc(OC)c(OC)c3OC)n3nnnc3N2)c1 (configuration not stated),–,–,–,–,·
COc1ccc(Nc2nc(N3CCCC3)c3ccccc3n2)cc1,–,–,-5.6,·,·
O=C(Nc1nnc(C2CC2)o1)c1ccc(S(=O)(=O)N2CCCc3ccccc32)cc1,–,102,–,·,·
CCn1c(SCC(=O)c2ccc(Cl)cc2)nnc1-c1cccs1,·,·,·,·,–
CCOC(=O)Nc1c(C(=O)OC)[nH]c2cc(OC)ccc12,–,43,–,–,·
O=C(Nc1ccccc1)N1CCN(c2nc3ccccc3s2)CC1,–,–,–,–,–
COCCNC(=O)NC1(C(F)(F)F)Oc2ccc(Cl)cc2O1 (configuration not stated),–,·,–,–,–
COc1ccccc1C(CC(=O)Nc1nccs1)c1ccco1 (configuration not stated),·,·,-17,–,–
SMILES,HEK293 NFkB inh,Jurkat viability,HER2 expr 66K,SK-BR-3 tox 24h,Htt clearance
O=S(=O)(Cc1cccc(F)c1)c1c[nH]c2ccccc12,–,–,–,·,–
O=C(COc1ccccc1)NC(Cc1c[nH]c2ccccc12)C(=O)O (configuration not stated),–,–,–,·,71
CCCCN(CC)S(=O)(=O)c1ccc(C(=O)Nc2nnc(-c3cccs3)o2)cc1,–,101,–,–,·
COc1ccc2sc(NC(=O)CC(C)C)nc2c1,–,–,-19.0,–,–
COc1ccc(N2CCN(Cc3cc(=O)oc4cc(C)c(Cl)c(C)c34)CC2)cc1,–,–,–,42.3,–
O=C(Nc1ccccc1F)c1cc2nc(C(F)F)cc(C(F)F)n2n1,·,·,·,·,–
CN1C=CC(=C2C(=O)c3ccccc3C2=O)C=C1,–,–,–,·,–
COC(=O)c1cccc(S(=O)(=O)N2CCC(C)CC2)c1,–,–,–,–,71.4
Cc1cccc(-n2ncc3c(NCc4ccccc4)ncnc32)c1,–,83,–,·,·
